Experimental data taken from paper PMC7029422 (Bioorganic & medicinal chemistry, 2020).
“Also recorded” adds a separate entry of the source.

Key:
[1] = tested on: HT-29 human colon cancer cells; test: Cytotoxicity against HT-29 cells; assay type: cell-based; conditions: HT-29, 72 h, read-out: IC50 value toward the HT-29 human colon cancer cells
[2] = tested on: glucose uptake in H1299 human lung cancer cells; test: Glucose uptake assay; assay type: cell-based; conditions: 30 μM, 15 min treatment; WZB117 30 μM as positive control
Summary of the method: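 H1299 cells (DMEM, 25 mM glucose, 10% FBS, 37 °C, 5% CO2) in 24-well plates; washed, serum-starved in FBS-free DMEM 1.5 h, then 30 min in glucose-free KRP. Test compound at final 30 μM for 15 min. Uptake then started with 37 MBq/L 2-deoxy-D-[3H]glucose plus 1 mM glucose (final) for 40 min. Stopped with PBS; lysate radioactivity counted by liquid scintillation. Triplicate, three independent experiments; Student's t-test versus vehicle.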

[3] = tested on: OVCAR3 human ovarian cancer cells; test: Cytotoxicity against OVCAR3 cells; assay type: cell-based; conditions: OVCAR-3, 72 h, read-out: IC50 value toward the OVCAR3 human ovarian cancer cells
[4] = target: Na^+/K^+-ATPase (adenosine 5′-triphosphatase from porcine cerebral cortex); conditions: read-out: Na+/K+-ATPase activity inhibition, IC50; previous investigation; cited from earlier work
[5] = tested on: MDA-MB-435 human melanoma cells; test: Cytotoxicity against MDA-MB-435 cells; assay type: cell-based; conditions: MDA-MB-435, 72 h, read-out: IC50 value toward the MDA-MB-435 human melanoma cells

Compound	IC50 [1] [µM]	Inhibition of glucose uptake/transport in H1299 cells [2]	IC50 [3] [µM]	IC50 [4] [µM]	IC50 [5] [µM]
CO[C@H]1[C@H](O[C@H]2CC[C@]3(C=O)[C@H]4CC[C@]5(C)[C@@H](C6=CC(=O)OC6)CC[C@]5(O)[C@@H]4CC[C@]3(O)C2)O[C@H](C)[C@H](O)[C@@H]1OC [Compound 3, (+)-strebloside]	0.17	did not inhibit glucose uptake; also recorded: did not inhibit glucose transport	0.13	0.16	–
CC(=O)O[C@H]1C(=O)[C@@]2(C)[C@H]([C@H](OC(=O)c3ccccc3)[C@]3(O)C[C@H](OC(=O)[C@H](O)[C@@H](NC(=O)c4ccccc4)c4ccccc4)C(C)=C1C3(C)C)[C@]1(OC(C)=O)CO[C@@H]1C[C@@H]2O [Paclitaxel, reference compound]	0.0008	–	–	–	–
CO[C@H]1[C@H](O[C@H]2CC[C@]3(C=O)[C@H]4CC[C@]5(C)[C@](O)(C6=CC(=O)OC6)CC[C@]5(O)[C@@H]4CC[C@]3(O)C2)O[C@H](C)[C@H](O)[C@@H]1OC [Compound 1, (3β)-3-[(2,3-di-O-methyl-β-D-fucopyranosyl)oxy]-5β,14β,17β-trihydroxy-19-oxo-17-epi-card-20(22)-enolide]	–	–	–	–	> 20
CO[C@H]1[C@H](O[C@H]2CC[C@]3(C=O)[C@H]4CC[C@]5(C)[C@@H]6CC[C@]5(O[C@H]5OC(=O)C[C@H]56)[C@@H]4CC[C@]3(O)C2)O[C@H](C)[C@H](O)[C@@H]1OC [Compound 3a, (+)-20,22-dihydro-14,21-epoxystrebloside]	–	–	–	–	> 20
